Active and inactive are the calls of the source. The rule behind the calls is not given here.
Key:
[1] = tested on: Radical scavenging activity; test: Antioxidant activity assessed as DPPH radical scavenging activity after 30 mins by spectrophotometry; format: functional
In short: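 Microplate DPPH assay: 30 min incubation at room temperature, then absorbance read at 517 nm. IC50 is the concentration giving a 50% drop in absorbance relative to the DPPH control solution.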

[2] = Activation of aldehyde dehydrogenase
[3] = Inhibition of aldehyde dehydrogenase
[4] = Inhibition of Saccharomyces cerevisiae alcohol dehydrogenase measured every 5 mins for 2 hrs by spectrophotometry
In short: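 Yeast ADH in a microplate. DMSO sample stocks were serially diluted in 10 mM PBS pH 7.4 and combined with ethanol (25% in PBS) and β-NAD⁺ (1.87 mM in PBS), both as added solutions. The mix was equilibrated 5 min at 24 °C, then ADH (1180 unit/L solution) was added and incubated 2 h at 24 °C. NADH was read at A340 every 5 min. IC50 was the concentration halving NADH versus the PBS control at 2 h. Run in triplicate, with disulfiram as positive control.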

Row | Structure (SMILES) | IC50 [1] | Activity [2] | inhibition [3] | IC50 [4]
1 | Cc1c(C)c2c(c(C)c1O)CC[C@@](C)(CCC[C@H](C)CCC[C@H](C)CCCC(C)C)O2 [ALPHA-TOCOPHEROL] | 11.4 µM | – | – | –
2 | Cn1c(=O)c2c(ncn2C)n(C)c1=O [CAFFEINE] | > 100 µM | inactive | inactive | 197 µM
3 | C[C@@H]1O[C@@H](OC[C@H]2O[C@@H](Oc3c(-c4ccc(O)c(O)c4)oc4cc(O)cc(O)c4c3=O)[C@H](OC(=O)/C=C/c3ccc(O)cc3)[C@@H](O)[C@@H]2O)[C@H](O)[C@H](O[C@@H]2O[C@H](CO)[C@@H](O)[C@H](O)[C@H]2O)[C@H]1O [CAMELLIQUERCETISIDE B] | 22 µM | inactive | inactive | 13.7 µM
4 | O=C(O[C@@H]1Cc2c(O)cc(O)cc2O[C@@H]1c1ccc(O)c(O)c1)c1cc(O)c(O)c(O)c1 [EPICATECHIN GALLATE] | 1.5 µM | inactive | inactive | 65.5 µM
5 | C[C@@H]1O[C@@H](OC[C@H]2O[C@@H](Oc3c(-c4ccc(O)cc4)oc4cc(O)cc(O)c4c3=O)[C@H](O)[C@@H](O)[C@H]2O)[C@H](O)[C@H](O[C@@H]2O[C@H](CO)[C@@H](O)[C@H](O)[C@H]2O)[C@H]1O | > 100 µM | inactive | inactive | 17.6 µM
6 | C[C@@H]1O[C@@H](OC[C@H]2O[C@@H](Oc3c(-c4ccc(O)c(O)c4)oc4cc(O)cc(O)c4c3=O)[C@H](OC(=O)/C=C/c3ccc(O)cc3)[C@@H](O[C@@H]3OC[C@H](O)[C@H](O)[C@H]3O)[C@@H]2O)[C@H](O)[C@H](O[C@@H]2O[C@H](CO)[C@@H](O)[C@H](O)[C@H]2O)[C@H]1O [CAMELLIQUERCETISIDE A] | 19.8 µM | inactive | inactive | 17.3 µM
7 | O=C(O[C@@H]1Cc2c(O)cc(O)cc2O[C@@H]1c1ccc(O)cc1)c1cc(O)c(O)c(O)c1 | 2.8 µM | inactive | inactive | 44.3 µM
8 | C[C@@H]1O[C@@H](OC[C@H]2O[C@@H](Oc3c(-c4ccc(O)c(O)c4)oc4cc(O)cc(O)c4c3=O)[C@H](O)[C@@H](O)[C@@H]2O)[C@H](O)[C@H](O[C@@H]2O[C@H](CO)[C@@H](O)[C@H](O)[C@H]2O)[C@H]1O | 7.7 µM | inactive | inactive | 19.7 µM
9 | O=C(O[C@@H]1Cc2c(O)cc(O)cc2O[C@@H]1c1cc(O)c(O)c(O)c1)c1cc(O)c(O)c(O)c1 [EPIGALOCATECHIN GALLATE] | 8.3 µM | inactive | inactive | 42.8 µM
10 | O=c1c(O[C@@H]2O[C@H](CO)[C@H](O)[C@H](O)[C@H]2O)c(-c2cc(O)c(O)c(O)c2)oc2cc(O)cc(O)c12 | 3.5 µM | inactive | inactive | 18.2 µM
11 | C[C@@H]1O[C@@H](OC[C@H]2O[C@@H](Oc3c(-c4ccc(O)c(O)c4)oc4cc(O)cc(O)c4c3=O)[C@H](OC(=O)/C=C/c3ccc(O)cc3)[C@@H](O[C@@H]3OC[C@H](O)[C@H](O)[C@H]3O)[C@@H]2O)[C@H](O)[C@H](O)[C@H]1O [CAMELLIQUERCETISIDE C] | 31.9 µM | inactive | inactive | 46.7 µM
12 | Oc1cc(O)c2c(c1)O[C@H](c1ccc(O)c(O)c1)[C@@H](O)C2 [CIANIDANOL] | 4.3 µM | inactive | inactive | 21.1 µM
13 | COc1cc(C(=O)O[C@@H]2Cc3c(O)cc(O)cc3O[C@@H]2c2ccc(O)c(O)c2)cc(O)c1O | 10.8 µM | inactive | inactive | 44.1 µM
14 | O=c1c(O[C@@H]2O[C@H](CO)[C@H](O)[C@H](O)[C@H]2O)c(-c2ccc(O)cc2)oc2cc(O)cc(O)c12 [TRIFOLIN] | > 100 µM | inactive | inactive | 70.3 µM
15 | C[C@@H]1O[C@@H](OC[C@H]2O[C@@H](Oc3c(-c4ccc(O)cc4)oc4cc(O)cc(O)c4c3=O)[C@H](O)[C@@H](O)[C@@H]2O)[C@H](O)[C@H](O)[C@H]1O [NICOTIFLOROSIDE] | > 100 µM | inactive | inactive | 40.4 µM
16 | O=C(/C=C\c1ccc(O)cc1)O[C@@H]1Cc2c(O)cc(O)cc2O[C@@H]1c1cc(O)c(O)c(O)c1 | 26.4 µM | inactive | inactive | 22.1 µM
17 | C[C@@H]1O[C@@H](OC[C@H]2O[C@@H](Oc3c(-c4ccc(O)c(O)c4)oc4cc(O)cc(O)c4c3=O)[C@H](O)[C@@H](O)[C@H]2O)[C@H](O)[C@H](O[C@@H]2O[C@H](CO)[C@@H](O)[C@H](O)[C@H]2O)[C@H]1O | 30.1 µM | inactive | inactive | 41 µM
18 | Oc1cc(O)c2c(c1)O[C@H](c1cc(O)c(O)c(O)c1)[C@H](O)C2 [EPIGALLOCATECHIN] | 16.2 µM | inactive | inactive | 16.5 µM
19 | C[C@@H]1O[C@@H](OC[C@H]2O[C@@H](Oc3c(-c4ccc(O)c(O)c4)oc4cc(O)cc(O)c4c3=O)[C@H](OC(=O)/C=C/c3ccc(O)cc3)[C@@H](O)[C@@H]2O)[C@H](O)[C@H](O)[C@H]1O [CAMELLIQUERCETISIDE D] | 29.2 µM | inactive | inactive | 41.5 µM
20 | O=c1c(O[C@@H]2O[C@H](CO)[C@@H](O)[C@H](O)[C@H]2O)c(-c2cc(O)c(O)c(O)c2)oc2cc(O)cc(O)c12 | 28 µM | inactive | inactive | 19.9 µM
21 | CCN(CC)C(=S)SSC(=S)N(CC)CC [DISULFIRAM] | – | – | – | 248 µM
22 | O=C(/C=C/c1ccc(O)cc1)O[C@@H]1Cc2c(O)cc(O)cc2O[C@@H]1c1cc(O)c(O)c(O)c1 | 43.8 µM | inactive | inactive | 8 µM

Source: ChEMBL document CHEMBL1955735, “Tea catechins and flavonoids from the leaves of Camellia sinensis inhibit yeast alcohol dehydrogenase” (Bioorg Med Chem, 2012)
